# Most compounds without a hit are left out; they make up all but 5.9% or so of the library.
# GASC1 inh: blocks human GASC-1 (KDM4C) demethylase activity. Q9H3R0. GST-KDM4C 2-372, H3K9me3 peptide, LANCE TR-FRET. inhibition, % at 12.5 µM. 96,000 compounds, 0.15% hits;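 active = mean replicate inhibition above about 25%, with at least 55% of replicates also reaching it, limit read from the data, passing the limit was not always enough; inconclusive = only one of those two conditions met; inactive = neither condition met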
#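 Test system: N-terminal GST-fused human GASC-1 (KDM4C) fragment, residues 2-372; quantity: GASC-1 enzyme at 10 nM final in reaction; dosing: single dose; schedule: 30 min demethylation and 1 h detection at room temperature; signal: LANCE TR-FRET, excitation 340 nm, emissions 618 and 671 nm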
# Pf Dd2 growth: P. falciparum Dd2 growth inhibition. SYBR Green, 72 h; hits give low values. activity change, % at 10 µM. 94,000 compounds, 2.3% hits. AID 1159554; in the data active = activity change below about -80%; inconclusive = no clear call, values can overlap the other calls
# IDH1 R132H inh: inhibitors of human IDH1 R132H. O75874. IDH1 R132H reductase, diaphorase/resazurin fluorescence, 60 min. inhibition, % at 10 µM. 70,000 compounds, 0.18% hits. AID 624101; in the data active = inhibition above about 34%; inconclusive = no clear call, values can overlap the other calls; inactive = below about 11%;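 note: 0% = DMSO and 100% = no enzyme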
# Target sequence (O75874 whole entry R132H): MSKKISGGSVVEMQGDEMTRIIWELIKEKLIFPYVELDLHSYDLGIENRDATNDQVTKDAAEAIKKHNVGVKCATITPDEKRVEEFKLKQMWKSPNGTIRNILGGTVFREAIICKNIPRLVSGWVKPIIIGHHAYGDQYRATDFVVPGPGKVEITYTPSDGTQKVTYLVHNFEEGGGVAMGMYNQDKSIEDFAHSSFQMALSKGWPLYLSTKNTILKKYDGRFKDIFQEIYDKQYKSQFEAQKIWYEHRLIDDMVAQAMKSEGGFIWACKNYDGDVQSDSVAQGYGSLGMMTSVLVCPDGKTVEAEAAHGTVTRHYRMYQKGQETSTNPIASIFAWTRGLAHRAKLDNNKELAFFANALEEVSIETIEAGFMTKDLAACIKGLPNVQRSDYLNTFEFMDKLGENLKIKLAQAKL
# T cruzi growth-1: inhibitors of T. cruzi proliferation; 77,000 compounds, 5.9% hits; T. cruzi beta-gal in NIH3T3, GalScreen luminescence, 90 h; inhibition, % at 8.34 µM;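 active = mean inhibition above about 93%, with at least 55% of replicates each passing it, limit read from the data, passing the limit was not always enough; inconclusive = only one of those two conditions holds; inactive = neither condition holds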
# T cruzi growth-2: inhibitors of T. cruzi proliferation. shares compounds with T cruzi growth-1. T. cruzi beta-gal in NIH3T3, GalScreen luminescence, 90 h. inhibition, % at 8.35 µM. 5,600 compounds, 72% hits. AID 651739;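 active = mean replicate inhibition above about 95% and at least 55% of replicates individually reaching it, limit read from the data; inconclusive = only one of the two criteria is met; inactive = neither criterion is met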
# T cruzi growth-3: Trypanosoma cruzi proliferation inhibition. shares compounds with T cruzi growth-1. T. cruzi beta-gal in NIH3T3, GalScreen luminescence, 90 h. inhibition, % at 2.09 µM. 5,600 compounds, 21% hits;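 active = mean inhibition above about 95%, with at least 55% of replicates also reaching it, limit read from the data; inconclusive = meets just one of the two conditions; inactive = meets neither condition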;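 note: plate controls were neutral control median for no effect and positive control median for full effect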
# 3T3 cytotox: kills mouse NIH/3T3 fibroblasts; 5,600 compounds, 14% hits; NIH/3T3 viability, CellTiter-Glo ATP luminescence, 90 h; cytotoxicity (signal decrease), % at 8.35 µM; shares compounds with T cruzi growth-1;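 active = mean signal decrease across replicates above about 35% based on untreated-well scatter, with enough replicates individually passing, limit read from the data; inconclusive = no rule stated though some were filed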;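 note: 0% = median of neutral control wells and 100% = median of positive control wells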
# 3T3 cytotox 2: kills mouse NIH/3T3 fibroblasts; AID 651744; shares compounds with T cruzi growth-1; NIH/3T3 viability, CellTiter-Glo ATP luminescence, 90 h; 5,600 compounds, 56% hits; inhibition, % at 24.9 µM;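 active = mean loss of cell viability signal at or above a set limit, and enough replicates individually reaching it; inconclusive = meets only the mean limit or only the replicate share; inactive = meets neither condition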;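 note: 0% = median of neutral control wells and 100% = median of positive control wells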
# An asterisk follows results filed as active; ? = inconclusive; . = no result shown.
SMILES,GASC1 inh,Pf Dd2 growth,IDH1 R132H inh,T cruzi growth-1,T cruzi growth-2,T cruzi growth-3,3T3 cytotox,3T3 cytotox 2
CC(=O)c1cccc(NC(=O)Nc2nn(Cc3c(F)cccc3Cl)cc2Br)c1,.,.,0,.,.,.,.,.
FC(F)(F)c1ccc2nc(SCc3ccc(Br)cc3)[nH]c2c1,.,.,5,.,.,.,.,.
O=C(C1CCCO1)N1CCN(C/C=C/c2ccccc2)CC1 (stereo unspecified),.,.,0,.,.,.,.,.
O=C(c1ccccc1)N1CC[C@H]2[C@H](CO)Nc3ccc(C#Cc4cccc(F)c4)cc3[C@H]21,0,-34,.,122*,112*,79,10,39*
C[C@@H]1CCCCO[C@H](CN(C)Cc2ccc3c(c2)OCO3)[C@H](C)CN([C@@H](C)CO)C(=O)c2cc(NC(=O)Nc3ccc(C(F)(F)F)cc3)ccc2O1,-1,-86*,-1,122*,96*,116*,122*,104*
N#C[C@H]1[C@H](c2ccc(C#Cc3cccc(F)c3)cc2)[C@@H](CO)N1C(=O)C1CCCC1,0,-39,.,99*,94,102*,5,96*
C[C@@H]1CN([C@H](C)CO)C(=O)c2cc(NS(=O)(=O)c3ccc(Cl)cc3)ccc2O[C@@H](C)CCCCO[C@@H]1CN(C)C(=O)CCC(F)(F)F,0,-36,.,99*,82,52,16,71*
C[C@@H]1CN([C@@H](C)CO)S(=O)(=O)c2ccc(-c3ccncc3)cc2O[C@@H]1CN(C)Cc1ccccc1,-1,-29,.,86,.,.,.,.
C[C@@H]1CN([C@H](C)CO)S(=O)(=O)c2ccc(C#Cc3ccccn3)cc2O[C@@H]1CN(C)Cc1ccc(F)cc1,-5,-24,0,116*,105*,64,11,24*
C[C@H]1CN([C@@H](C)CO)C(=O)Cc2cc(NC(=O)Nc3ccccc3)ccc2O[C@@H]1CN(C)Cc1ccc(C(=O)Nc2ccccc2N)cc1,0,.,.,.,.,.,.,.
COc1ccc(C(=O)N(Cc2nc(-c3ccccc3)no2)C(C)C)cc1OC,.,.,0,.,.,.,.,.
N#C[C@@H]1[C@H](c2ccc(C3=CCCC3)cc2)[C@H](CO)N1C(=O)C1CCC1,0,-3,.,103*,110*,31,-8,2
O=C(C[C@@H]1CC[C@H]2[C@@H](COC[C@@H](O)CN2S(=O)(=O)c2ccccc2)O1)Nc1ccc(-c2ccccc2)cc1,0,-10,.,97*,106*,71,13,92*
Cc1ccc(S(=O)(=O)Nc2cccc3c2O[C@@H](CN(C)Cc2ccc(C(F)(F)F)cc2)[C@@H](C)CN([C@H](C)CO)C3=O)cc1,-1,-13,1,102*,109*,68,30,87*
CCc1cnc(N2[C@H](C#N)[C@H](c3ccc(C#CCC4CCCC4)cc3)[C@@H]2CO)s1,-3,-58,.,98*,91,114*,-9,?
O=C(CSc1nc2nc3c(cc2c(=O)n1-c1ccccc1)CCCC3)Nc1ccc(Cl)cc1,.,.,0,.,.,.,.,.
COc1ccc(CN(C)C[C@H]2OCCCC[C@H](C)Oc3ccc(NS(=O)(=O)c4ccccc4)cc3C(=O)N([C@H](C)CO)C[C@H]2C)cc1,0,-36,0,102*,108*,43,9,?
C[C@@H]1CN([C@@H](C)CO)S(=O)(=O)c2ccc(-c3cccc(F)c3)cc2O[C@H]1CN(C)S(=O)(=O)c1ccccc1,-1,-63,0,122*,99*,106*,58*,49*
CCCC#Cc1ccc2c(c1)[C@@H]1[C@@H](CCN1S(=O)(=O)c1ccccc1F)[C@@H](CO)N2,-3,-64,.,.,.,.,.,.
CCS(=O)(=O)N1CCCCN2[C@@H](CO)[C@H](c3ccc(C#Cc4ccccc4OC)cc3)[C@@H]2C1,-2,-15,.,114*,110*,95,25,83*
